ChEMBL document CHEMBL3779892, “Increasing the binding affinity of VEGFR-2 inhibitors by extending their hydrophobic interaction with the active site: Design, synthesis and biological evaluation of 1-substituted-4-(4-methoxybenzyl)phthalazine derivatives” (Eur J Med Chem, 2016)

Key:
Format in all cases: functional
T47D = assay: Growth inhibition of human T47D cells at 10 uM after 48 hrs by sulforhodamine B assay; conditions: read-out: GI
How it was run: (§1)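 NCI-60 panel, adherent cells grown in RPMI 1640 with 5% FBS and 2 mM L-glutamine, plated at 5000–40,000 cells/well and preincubated 24 h at 37 °C, 5% CO2. 10 µM final compound from DMSO stock, triplicate wells, 48 h. Fixed with cold TCA (10% final, 60 min, 4 °C) and stained with 0.4% SRB. Absorbance read at 515 nm; growth calculated against time-zero and control wells.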

MDA-MB-231 = assay: Growth inhibition of human MDA-MB-231 cells at 10 uM after 48 hrs by sulforhodamine B assay; conditions: MDA-MB-231, 48 h, read-out: GI
How it was run: (§2)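 Run at NCI on the 60-line panel. Cells grown in RPMI 1640 with 5% FBS and 2 mM L-glutamine, plated at 5000–40,000 cells/well by doubling time, and held 24 h at 37 °C before dosing. Drug (DMSO stock) given at a single final 10 µM in triplicate wells for 48 h. Adherent cells fixed with cold TCA (10% final), suspension cells with 16% TCA. SRB stain read at 515 nm. Percent growth from Tz, C and Ti.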

K562 = assay: Growth inhibition of human K562 cells at 10 uM after 48 hrs by sulforhodamine B assay; conditions: K562, 48 h, read-out: GI; how it was run: as §2
[1] = Growth inhibition of human RPMI8226 cells at 10 uM after 48 hrs by sulforhodamine B assay; conditions: RPMI-8226, 48 h, read-out: GI; how it was run: as §2
SR = assay: Growth inhibition of human SR cells at 10 uM after 48 hrs by sulforhodamine B assay; conditions: read-out: GI
How it was run: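 NCI-60 screen. Cells were grown in RPMI 1640 with 5% FBS and 2 mM L-glutamine, plated at 5000–40,000 cells/well and held 24 h at 37 °C, 5% CO2. Single 10 µM final dose from DMSO stock, triplicate wells, 48 h. Settled cells were fixed with 80% TCA (16% final) and stained with 0.4% SRB. Dye was solubilized in 10 mM Tris and read at 515 nm. Growth was calculated against time-zero and untreated wells.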

[2] = Growth inhibition of human HOP92 cells at 10 uM after 48 hrs by sulforhodamine B assay; conditions: HOP-92, 48 h, read-out: GI; how it was run: as §2
NCI-H23 = assay: Growth inhibition of human NCI-H23 cells at 10 uM after 48 hrs by sulforhodamine B assay; conditions: NCI-H23, 48 h, read-out: GI; how it was run: as §2
NCI-H322M = assay: Growth inhibition of human NCI-H322M cells at 10 uM after 48 hrs by sulforhodamine B assay; conditions: read-out: GI; how it was run: as §2
[3] = Growth inhibition of human COLO205 cells at 10 uM after 48 hrs by sulforhodamine B assay; conditions: COLO 205, 48 h, read-out: GI; how it was run: as §2
[4] = Growth inhibition of human HCC2998 cells at 10 uM after 48 hrs by sulforhodamine B assay; conditions: HCC 2998, 48 h, read-out: GI; how it was run: as §2
[5] = Growth inhibition of human HCT116 cells at 10 uM after 48 hrs by sulforhodamine B assay; conditions: HCT-116, 48 h, read-out: GI; how it was run: as §2
HT-29 = assay: Growth inhibition of human HT-29 cells at 10 uM after 48 hrs by sulforhodamine B assay; conditions: HT-29, 48 h, read-out: GI; how it was run: as §2
[6] = Growth inhibition of human SF268 cells at 10 uM after 48 hrs by sulforhodamine B assay; conditions: SF-268, 48 h, read-out: GI; how it was run: as §2
[7] = Growth inhibition of human SF295 cells at 10 uM after 48 hrs by sulforhodamine B assay; conditions: SF-295, 48 h, read-out: GI; how it was run: as §2
[8] = Growth inhibition of human SF539 cells at 10 uM after 48 hrs by sulforhodamine B assay; conditions: SF-539, 48 h, read-out: GI; how it was run: as §2
[9] = Growth inhibition of human SNB19 cells at 10 uM after 48 hrs by sulforhodamine B assay; conditions: SNB-19, 48 h, read-out: GI; how it was run: as §2
[10] = Growth inhibition of human SNB75 cells at 10 uM after 48 hrs by sulforhodamine B assay; conditions: SNB-75, 48 h, read-out: GI; how it was run: as §2
U-251 = assay: Growth inhibition of human U251 cells at 10 uM after 48 hrs by sulforhodamine B assay; conditions: U-251, 48 h, read-out: GI; how it was run: as §1
MDA-MB-435 = assay: Growth inhibition of human MDA-MB-435 cells at 10 uM after 48 hrs by sulforhodamine B assay; conditions: MDA-MB-435, 48 h, read-out: GI; how it was run: as §2
SK-MEL-28 = assay: Growth inhibition of human SK-MEL-28 cells at 10 uM after 48 hrs by sulforhodamine B assay; conditions: SK-MEL-28, 48 h, read-out: GI; how it was run: as §2
SK-MEL-5 = assay: Growth inhibition of human SK-MEL-5 cells at 10 uM after 48 hrs by sulforhodamine B assay; conditions: SK-MEL-5, 48 h, read-out: GI; how it was run: as §2
[11] = Growth inhibition of human UACC257 cells at 10 uM after 48 hrs by sulforhodamine B assay; conditions: UACC-257, 48 h, read-out: GI; how it was run: as §1
[12] = Growth inhibition of human IGROV1 cells at 10 uM after 48 hrs by sulforhodamine B assay; conditions: IGROV-1, 48 h, read-out: GI; how it was run: as §2
[13] = Growth inhibition of human OVCAR4 cells at 10 uM after 48 hrs by sulforhodamine B assay; conditions: OVCAR-4, 48 h, read-out: GI; how it was run: as §2
[14] = Growth inhibition of human OVCAR5 cells at 10 uM after 48 hrs by sulforhodamine B assay; conditions: OVCAR-5, 48 h, read-out: GI; how it was run: as §2
[15] = Growth inhibition of human OVCAR8 cells at 10 uM after 48 hrs by sulforhodamine B assay; conditions: OVCAR-8, 48 h, read-out: GI; how it was run: as §2
[16] = Growth inhibition of human NCI-ADR-RES cells at 10 uM after 48 hrs by sulforhodamine B assay; conditions: read-out: GI; how it was run: as §2
[17] = Growth inhibition of human SKOV3 cells at 10 uM after 48 hrs by sulforhodamine B assay; conditions: SK-OV-3, 48 h, read-out: GI; how it was run: as §2
A498 = assay: Growth inhibition of human A498 cells at 10 uM after 48 hrs by sulforhodamine B assay; conditions: A498, 48 h, read-out: GI; how it was run: as §2
[18] = Growth inhibition of human Caki1 cells at 10 uM after 48 hrs by sulforhodamine B assay; conditions: CAKI-1, 48 h, read-out: GI; how it was run: as §2
[19] = Growth inhibition of human RXF393 cells at 10 uM after 48 hrs by sulforhodamine B assay; conditions: RXF 393, 48 h, read-out: GI; how it was run: as §2
SN12C = assay: Growth inhibition of human SN12C cells at 10 uM after 48 hrs by sulforhodamine B assay; conditions: read-out: GI; how it was run: as §2
[20] = Growth inhibition of human DU145 cells at 10 uM after 48 hrs by sulforhodamine B assay; conditions: DU-145, 48 h, read-out: GI; how it was run: as §2
MCF7 = assay: Growth inhibition of human MCF7 cells at 10 uM after 48 hrs by sulforhodamine B assay; conditions: MCF7, 48 h, read-out: GI; how it was run: as §2

COc1ccc(Cc2nnc(Nc3ccc(Cl)c(C(F)(F)F)c3)c3ccccc23)cc1
inhibition of growth at 10 µM (T47D): 59%
inhibition of growth at 10 µM (MDA-MB-231): 40%
inhibition of growth at 10 µM (K562): 60%
inhibition of growth at 10 µM [1]: 94%
inhibition of growth at 10 µM (SR): 43%
inhibition of growth at 10 µM [2]: 58%
inhibition of growth at 10 µM (NCI-H23): 40%
inhibition of growth at 10 µM (NCI-H322M): 37%
inhibition of growth at 10 µM [3]: < 30%
inhibition of growth at 10 µM [4]: 42%
inhibition of growth at 10 µM [5]: 73%
inhibition of growth at 10 µM (HT-29): 48%
inhibition of growth at 10 µM [6]: < 30%
inhibition of growth at 10 µM [7]: 49%
inhibition of growth at 10 µM [8]: 42%
inhibition of growth at 10 µM [9]: 43%
inhibition of growth at 10 µM [10]: < 30%
inhibition of growth at 10 µM (U-251): 59%
inhibition of growth at 10 µM (MDA-MB-435): < 30%
inhibition of growth at 10 µM (SK-MEL-28): < 30%
inhibition of growth at 10 µM (SK-MEL-5): < 30%
inhibition of growth at 10 µM [11]: < 30%
inhibition of growth at 10 µM [12]: 32%
inhibition of growth at 10 µM [13]: 45%
inhibition of growth at 10 µM [14]: 33%
inhibition of growth at 10 µM [15]: 40%
inhibition of growth at 10 µM [16]: 50%
inhibition of growth at 10 µM [17]: < 30%
inhibition of growth at 10 µM (A498): 46%
inhibition of growth at 10 µM [18]: 35%
inhibition of growth at 10 µM [19]: 33%
inhibition of growth at 10 µM (SN12C): 46%
inhibition of growth at 10 µM [20]: 37%
inhibition of growth at 10 µM (MCF7): 48%
